According to PubChem BioAssay:
The list shows a part of the results. Calls of active or inactive are those of the source.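 The calls were made as follows: active = mean inhibition across replicates above the hit cutoff set in the primary screen (cut at about 30% in these data); inactive = the rest.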

Biological target: (Lyso)-N-acylphosphatidylethanolamine lipase (Mus musculus) (UniProt Q8VD66)
Test: mouse ABHD4 hydrolase blockers, triplicate – biochemical, fluorescence polarization, confirmation (AID 720658)
Conditions: purified mABHD4, FP-Rh probe fluorescence polarization; at 8.92 µM; hits give high values
Method in brief: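 Test system: wild-type mouse ABHD4. Medium: HEPES-saline buffer with 0.01% Pluronic F-127. Doses: single nominal compound dose 8.92 µM, 0.89% DMSO final. Timing: pre-incubation 45 min, probe exposure 60 min, 25 °C. Technique: FP readout, ex 525 nm, em 598 nm. Control set: S159A mutant ABHD4 plus DMSO as 100%, wild-type plus DMSO 0%.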

Chain of (Lyso)-N-acylphosphatidylethanolamine lipase (Mus musculus) (Q8VD66 whole entry, looked up): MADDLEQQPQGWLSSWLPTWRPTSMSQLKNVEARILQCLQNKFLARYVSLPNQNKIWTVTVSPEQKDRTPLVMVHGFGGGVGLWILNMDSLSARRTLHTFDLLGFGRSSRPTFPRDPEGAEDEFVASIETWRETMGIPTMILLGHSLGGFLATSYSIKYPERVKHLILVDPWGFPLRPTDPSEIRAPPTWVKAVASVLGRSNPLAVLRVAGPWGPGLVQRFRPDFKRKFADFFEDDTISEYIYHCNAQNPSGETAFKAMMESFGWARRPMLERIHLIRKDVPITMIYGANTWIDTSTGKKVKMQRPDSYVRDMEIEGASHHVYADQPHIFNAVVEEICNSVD

inhibition, active:
COc1ccc(Br)cc1/C=N/Nc1ccc(Cl)c(C(=O)O)c1 32.5%, OCCNc1nc(Nc2ccc(Cl)c(Cl)c2)nc2ccccc12 40.4%, O=[N+]([O-])c1cc(Br)c(O)c(/C=N/Nc2nc3ccccc3s2)c1 69.5%, CC(=O)Oc1ccc(N(C(C)=O)S(=O)(=O)c2ccc3ccccc3c2)cc1Br 30.6%, CC1CCN(c2ccc(C(=O)O)cc2NS(=O)(=O)c2ccc(Br)s2)CC1 47.5%, CCOC(=O)C1=C(C)N=C2c3ccccc3C(=O)C2C1c1ccc(Br)cc1 (centres undefined) 44.8%, CCOC(=O)[C@H]1Nc2ccc(Cl)cc2[C@@H]2[C@H]1C1CC(c3ccccc31)N2C(=O)OCc1ccccc1 (some centres undefined) 42%, O=C(O)c1ccccc1/C=N/Nc1ccc(S(=O)(=O)Nc2ccc(Cl)cc2)cc1[N+](=O)[O-] 50.4%, CC/C(=C(/c1ccccc1)c1ccc(OCC[N+](C)(C)C)cc1)c1ccccc1 36.6%

inhibition, inactive:
Cc1ccc(NC(=O)Cc2nc(COC(=O)C(C)NS(=O)(=O)c3ccc(C)cc3)cs2)cc1 (centres undefined) 7.11%, CCCCCCSc1ccc(-c2nc3ccc(Cl)cn3c2NCc2ccccc2)cc1 5.45%, CCC(CO)Oc1cc(NC(=O)c2cccc(F)c2)c2ncn(C(C)C)c2c1 (centres undefined) 1.62%, c1ccc2sc(NN=C3CCCC3)nc2c1 -1.86%, CCOc1cc(/C=C2/N=C(c3ccc(C(C)(C)C)cc3)OC2=O)cc(Cl)c1OS(C)(=O)=O 18.8%
